Source: PubChem (several laboratories)
Pf gametocyte: late stage P. falciparum gametocyte viability inhibitors, primary screen, ATP luminescence, HTS. inhibition, % at 10.9 µM. P. falciparum stage V gametocytes, 24 h. 0.065% of 150,000 active;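 active = inhibition above the mean plus 3 SD of compounds within the control limits, set per campaign, cut at about 38% in these data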
Cl transport mod: KCC2 cotransporter modulators, thallium flux, primary screen, cell-based, HEK293 KCC2, FluoZin-2 fluorescence, MLSMR | Solute carrier family 12 member 5 (Homo sapiens), Q9H2X9 | KCC2 cells, thallium flux FluoZin-2 fluorescence | B-score of Tl+ flux slope (higher = more flux/activation; lower = inhibition) at 10 µM | 2.2% of 190,000 active | AID 1456, 2008;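 active = thallium flux slope and its plate-corrected score both differing from the plate sample mean at a set confidence after two filtering rounds, in either direction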;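 also: slope of fluorescence scaled to starting intensity during 10 to 20 s after thallium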
Target sequence (Q9H2X9 whole entry, looked up): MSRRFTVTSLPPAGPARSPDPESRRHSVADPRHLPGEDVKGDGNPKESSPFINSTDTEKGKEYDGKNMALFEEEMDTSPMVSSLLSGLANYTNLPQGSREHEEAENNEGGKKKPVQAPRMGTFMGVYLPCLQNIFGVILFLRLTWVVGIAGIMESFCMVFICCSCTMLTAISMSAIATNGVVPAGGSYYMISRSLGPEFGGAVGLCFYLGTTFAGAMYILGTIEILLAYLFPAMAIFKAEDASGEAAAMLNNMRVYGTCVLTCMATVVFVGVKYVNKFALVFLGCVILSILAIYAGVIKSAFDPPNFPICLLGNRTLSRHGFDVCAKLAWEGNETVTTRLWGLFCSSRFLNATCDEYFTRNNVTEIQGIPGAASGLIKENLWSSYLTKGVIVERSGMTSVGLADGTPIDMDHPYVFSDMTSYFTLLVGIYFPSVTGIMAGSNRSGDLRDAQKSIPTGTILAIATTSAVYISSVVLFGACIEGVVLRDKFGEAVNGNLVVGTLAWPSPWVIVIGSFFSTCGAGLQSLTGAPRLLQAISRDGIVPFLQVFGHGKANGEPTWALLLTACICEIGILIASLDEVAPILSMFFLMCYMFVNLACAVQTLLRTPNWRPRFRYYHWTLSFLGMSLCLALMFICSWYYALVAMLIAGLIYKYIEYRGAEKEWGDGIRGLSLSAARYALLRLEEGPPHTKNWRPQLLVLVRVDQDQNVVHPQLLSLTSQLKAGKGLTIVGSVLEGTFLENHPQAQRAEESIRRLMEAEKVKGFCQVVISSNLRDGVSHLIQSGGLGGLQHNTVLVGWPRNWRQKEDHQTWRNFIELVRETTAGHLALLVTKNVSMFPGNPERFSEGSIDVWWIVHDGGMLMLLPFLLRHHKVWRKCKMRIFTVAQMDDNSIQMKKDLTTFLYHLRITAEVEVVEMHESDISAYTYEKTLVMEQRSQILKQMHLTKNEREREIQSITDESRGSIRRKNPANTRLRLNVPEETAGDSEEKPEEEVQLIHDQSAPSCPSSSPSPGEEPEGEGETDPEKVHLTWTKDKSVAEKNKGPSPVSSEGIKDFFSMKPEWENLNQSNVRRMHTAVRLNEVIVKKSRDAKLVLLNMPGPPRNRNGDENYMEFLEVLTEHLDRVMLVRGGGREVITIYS
b-catenin transl: modulators of beta-catenin nuclear translocation, primary screen, imaging, HeLa cells, immunofluorescence, high-content | nuclear translocation activity, % at 5 µM | 0.3% of 190,000 active | AID 1665, 2009;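 active = nuclear translocation activity above 50% at 5 µM, with a well cell count of 50 or more; inconclusive = wells under 50 cells across six images, flagged as toxic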;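 also: per-cell ratio of nuclear to cytoplasmic median beta-catenin stain intensity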
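System: HeLa cells, endogenous beta-catenin; compound dosing: 5 µM primary single dose, 0.1% DMSO, 0.02–20 µM confirmation series; incubation: 24 h compound exposure at 37°C, 5% CO2; signal: beta-catenin immunofluorescence imaging with DAPI; evaluation: % activation, nuclear-to-cytoplasmic median beta-catenin signal ratio per cell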
MT stabilize HCS: microtubule stabilizers in HeLa cells, primary screen, imaging, high-content imaging; AID 2205, 2009; 0.83% of 200,000 active; % tubulin-high responders, % at 10 µM; HeLa tubulin immunostaining HCS, 24 h; share of cells brighter than vehicle mean+2SD;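 active = plate Z-score above 3 for both tubulin-high and condensed-nucleus cell shares, with cell loss under 80%, at 10 µM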;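 also: anti alpha tubulin signal scored within the nucleus-defined area of each cell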
WT yeast gro inh: growth inhibition of WT strain, primary screen, mitochondrial fusion inhibitor project, WT and mutant strains, chemical genetic; mitochondrial fusion phenotypic screen; inhibition, % at 10 µM; 2.1% of 190,000 active; AID 1362, 2008; in the data active = inhibition above about 58%; tested in S. cerevisiae
KCC2 secondary: KCC2 modulators in sodium-free buffer, confirmation, cell-based, HEK293 KCC2, thallium flux, secondary assay. normalised thallium flux (F/F0 slope) at 10 µM. shares compounds with Cl transport mod. AID 1713, 2009. FluoZin2 fluorescence; active compounds read high. 15% of 3,700 active;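 active = thallium flux slope above the same plate's solvent-only control mean plus 3 SD; inconclusive = the two replicate wells disagree; inactive = no significant difference from solvent-only control wells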
KCC2 bumet counter: thallium flux persisting under bumetanide in KCC2 cells, confirmation, counter-screen for KCC2 modulator project, cell-based, HEK293 KCC2, FluoZin2, secondary assay 3; shares compounds with Cl transport mod; HEK293-KCC2 + bumetanide/ouabain; active compounds read high; normalized thallium flux at 10 µM; 49% of 3,700 active;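 active = thallium entry rate above the same plate's blocked-transporter control wells by more than 3 SD; inconclusive = the two repeat wells disagree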;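 also: raw slope of fluorescence over initial fluorescence between 10 and 20 s after thallium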
KCC2 secondary2: KCC2 modulators without ouabain present, confirmation, cell-based, HEK293 KCC2, thallium flux, FluoZin2, secondary assay 2 | shares compounds with Cl transport mod | thallium flux FluoZin2 fluorescence; actives lie on both sides; F/F0 rise rate, 10–20 s post-thallium | normalized thallium flux at 10 µM | 23% of 3,700 active;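 active = thallium flux slope more than 3 SD above or below the plate's solvent-only control mean, mostly below; inconclusive = the two repeat wells disagreed; inactive = no significant shift from solvent-only controls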
HEK counter1: thallium flux modulation in parental HEK cells, confirmation, counter-screen for KCC2 modulator project, cell-based, counterscreen 1. shares compounds with Cl transport mod. HEK293 parental cells, thallium flux FluoZin2, ouabain; baseline-ratio fluorescence slope, 10–20 s after thallium. thallium flux rate (normalised fluorescence) at 10 µM. 46% of 3,700 active;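 active = thallium flux rate significantly above the same plate's solvent-only control wells, beyond their mean plus 3 SD; inconclusive = the two replicate wells gave conflicting results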
KCC2 ouabain: KCC2 inhibitors and activators, ouabain retest, confirmation, HEK-KCC2 cells; 48% of 3,700 active; raw Tl+ flux slope (below DMSO = inhibition, above = activation) at 10 µM; shares compounds with Cl transport mod; HEK293-KCC2, thallium flux FluoZin2 fluorescence; bidirectional: low = inhibitor, high = activator; AID 1717, 2009;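 active = thallium flux slope beyond 3 SD from same-plate DMSO control mean in most replicates, usually higher, sometimes lower; inconclusive = repeat tests gave conflicting results; inactive = no significant difference from controls in most replicates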;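 also: slope of initial-normalized fluorescence between seconds 10 and 20 after thallium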
HEK293 Tl flux2: native HEK Tl+ uptake effects, second counter-screen – HEK cells, counterscreen 2, counter-screen for KCC2 modulator project, confirmation | thallium flux slope at 10 µM | AID 1718, 2009 | shares compounds with Cl transport mod | 33% of 3,700 active | HEK293 parental, thallium flux FluoZin-2 fluorescence slope;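 active = thallium flux slope above the same plate's solvent-control mean plus 3 SD in both duplicate wells; inconclusive = duplicate wells that disagreed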;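 also: run without ouabain in cells lacking the KCC2 cotransporter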
Each line names hits and unclear results; the compound was inactive in the other large screens (follow-up assays come after a bar, where shown). The list is not random: actives were taken first. Their share in the collection is about 4%.

Cc1ccc(C(=O)NC(=S)N2CCN(C(=O)OC(C)(C)C)CC2)cc1Br	Cl transport mod 19 | KCC2 secondary inconclusive | KCC2 bumet counter 0.088 | KCC2 secondary2 0.074 | HEK counter1 0.062 | KCC2 ouabain 0.087 | HEK293 Tl flux2 0.057
CCCCCn1c(CN2CCN(c3cccc(Cl)c3)CC2)nc2c1c(=O)n(C)c(=O)n2C	none (no result: Pf gametocyte, WT yeast gro inh)
CN(Cc1ccccc1)S(=O)(=O)c1ccc(Cl)c(C(=O)NCCc2ccccn2)c1	Cl transport mod -4.38 | KCC2 secondary inactive | KCC2 bumet counter inactive | KCC2 secondary2 0.0182 | HEK counter1 inactive | KCC2 ouabain 0.012 | HEK293 Tl flux2 inactive
Cc1nc(SCC(=O)Nc2c(C)nn(C)c2C)c2cnn(-c3ccccc3)c2n1	Cl transport mod -6.8 (no result: Pf gametocyte) | KCC2 secondary inactive | KCC2 bumet counter inactive | KCC2 secondary2 inactive | HEK counter1 inactive | KCC2 ouabain inactive | HEK293 Tl flux2 inactive
COc1ccc(-c2cc(C(=O)N3CCN(Cc4ccccc4)CC3)no2)cc1OC	Cl transport mod -3.35 (no result: Pf gametocyte, b-catenin transl) | KCC2 secondary inactive | KCC2 bumet counter inconclusive | KCC2 secondary2 0.0219 | HEK counter1 inactive | KCC2 ouabain inactive | HEK293 Tl flux2 inactive
COC(=O)c1c(-c2c(Cl)cccc2Cl)noc1C(=O)NN	none (no result: MT stabilize HCS, WT yeast gro inh)
CCCCn1c(NS(=O)(=O)c2ccc(C)cc2)c(S(=O)(=O)c2ccccc2)c2nc3ccccc3nc21	Cl transport mod -6.5 | KCC2 secondary inactive | KCC2 bumet counter 0.017 | KCC2 secondary2 inactive | HEK counter1 inconclusive | KCC2 ouabain inconclusive | HEK293 Tl flux2 inactive
CCOc1ccccc1N(CC(=O)Nc1ccccc1F)S(=O)(=O)c1ccccc1	none (no result: Cl transport mod, b-catenin transl, MT stabilize HCS, WT yeast gro inh)
O=c1c2ccccc2[nH]c(=S)n1CCCN1CCOCC1	none
CCOc1ccc(/C=C2\SC(=S)N(NS(=O)(=O)c3ccc(C)cc3)C2=O)cc1OC	Cl transport mod 24 (no result: MT stabilize HCS, WT yeast gro inh) | KCC2 secondary inactive | KCC2 bumet counter 0.039 | KCC2 secondary2 inactive | HEK counter1 0.021 | KCC2 ouabain inconclusive | HEK293 Tl flux2 0.014
O=C(NN=C(Cc1ccccc1)Cc1ccccc1)c1ccccc1O	Cl transport mod 23 | KCC2 secondary inconclusive | KCC2 bumet counter 0.062 | KCC2 secondary2 0.05 | HEK counter1 0.037 | KCC2 ouabain 0.049 | HEK293 Tl flux2 0.031
O=C(CCn1c(=O)oc2ccccc21)NCCN1CCc2ccccc2C1	none (no result: b-catenin transl)
O=C(Cc1csc(-c2ccccc2)n1)NCc1cccs1	Cl transport mod -4.6 | KCC2 secondary inactive | KCC2 bumet counter inactive | KCC2 secondary2 inconclusive | HEK counter1 inconclusive | KCC2 ouabain 0.013 | HEK293 Tl flux2 inactive
O=c1ccc(N=Nc2ccccc2)ccc1O	Cl transport mod 151 (no result: Pf gametocyte, MT stabilize HCS, WT yeast gro inh) | KCC2 secondary 0.012 | KCC2 bumet counter 0.12 | KCC2 secondary2 0.12 | HEK counter1 0.11 | KCC2 ouabain 0.12 | HEK293 Tl flux2 0.11
O=C(NC1CCCC1)NS(=O)(=O)c1ccccc1Cl	Cl transport mod 5.7 (no result: Pf gametocyte) | KCC2 secondary inactive | KCC2 bumet counter inactive | KCC2 secondary2 inactive | HEK counter1 inactive | KCC2 ouabain inactive | HEK293 Tl flux2 inactive
Cc1ccccc1-c1nnc(SCC(=O)Nc2cccc(C)c2C)o1	Cl transport mod -4.8 | KCC2 secondary inactive | KCC2 bumet counter inactive | KCC2 secondary2 inactive | HEK counter1 inactive | KCC2 ouabain inactive | HEK293 Tl flux2 inactive
CCOC(=O)c1cccc(NC(=O)C2(S(=O)(=O)c3ccc(C)cc3)CC2)c1	none (no result: Pf gametocyte)
O=C1CN(C(=O)COC(=O)CCC(=O)c2ccc3c(c2)OCCO3)c2ccccc2N1	Cl transport mod -4.4 (no result: Pf gametocyte) | KCC2 secondary inactive | KCC2 bumet counter inactive | KCC2 secondary2 0.024 | HEK counter1 inactive | KCC2 ouabain inactive | HEK293 Tl flux2 inactive
Cc1cccc(NC(=S)NC(=O)c2ccc(Br)o2)c1C	Cl transport mod 71 | KCC2 secondary 0.05 | KCC2 bumet counter 0.1 | KCC2 secondary2 0.054 | HEK counter1 0.14 | KCC2 ouabain 0.12 | HEK293 Tl flux2 0.057
CCOC(=O)c1ccccc1NC(=O)C1COc2ccccc2O1 (stereo not given)	Cl transport mod -5.2 | KCC2 secondary inactive | KCC2 bumet counter inactive | KCC2 secondary2 inactive | HEK counter1 inactive | KCC2 ouabain inactive | HEK293 Tl flux2 inactive
Cc1ccc2c(c1)-n1c(nc3ccc(C)cc3c1=O)C(Cc1ccc(O)cc1)NC2=O (stereo not given)	none (no result: Cl transport mod, b-catenin transl, MT stabilize HCS, WT yeast gro inh)
CCOC(=O)c1c(C)c(C(=O)NCc2ccccn2)c(C)n1CC	Cl transport mod 8.3 (no result: Pf gametocyte) | KCC2 secondary inactive | KCC2 bumet counter inactive | KCC2 secondary2 inactive | HEK counter1 inactive | KCC2 ouabain inactive | HEK293 Tl flux2 inactive
O=C1c2ccccc2C(=O)N1Cc1cccnc1	Cl transport mod -5.4 (no result: Pf gametocyte) | KCC2 secondary inactive | KCC2 bumet counter inactive | KCC2 secondary2 inactive | HEK counter1 inactive | KCC2 ouabain inactive | HEK293 Tl flux2 inconclusive
Cc1ccc(N(CC(=O)NCCSCc2ccco2)S(=O)(=O)c2ccc(F)cc2)cc1	none
Cc1ccc(/C=N/n2cc(-c3ccccc3)[nH]c2=S)s1	Cl transport mod 33, WT yeast gro inh 68 | KCC2 secondary 0.024 | KCC2 bumet counter 0.068 | KCC2 secondary2 inactive | HEK counter1 0.056 | KCC2 ouabain 0.058 | HEK293 Tl flux2 0.019
Cc1ccccc1C(=O)Nc1ccccc1C(=O)N/N=C\c1ccco1	none (no result: Pf gametocyte)
